{
  "source": "ChEMBL document CHEMBL1649390",
  "about": "“New (RS)-benzoxazepin-purines with antitumour activity: The chiral switch from (RS)-2,6-dichloro-9-[1-(p-nitrobenzenesulfonyl)-1,2,3,5-tetrahydro-4,1-benzoxazepin-3-yl]-9H-purine” (Eur J Med Chem, 2011)",
  "key": {"MCF7 [1]": {"test_system": "MCF7", "assay": "Cytotoxicity against human MCF7 cells expressing wild type p53 and ras mutant […]", "assay_type": "functional, cell-based"}, "MDA-MB-231 [2]": {"test_system": "MDA-MB-231", "assay": "Cytotoxicity against human MDA-MB-231 cells expressing high level of p53 […]", "assay_type": "functional, cell-based"}, "[3]": {"assay": "Cytotoxicity against human MCF10A cells […] by SRB assay", "assay_type": "cell-based", "conditions": "MCF-10A"}, "[4]": {"assay": "Therapeutic index, ratio of IC50 for human MCF10A cells to IC50 for human MCF7 cells expressing wild type p53 and ras mutant", "assay_type": "cell-based", "conditions": "MCF10A cells versus MCF7 cells (wild type p53, ras mutant), read-out: Ratio IC50", "procedure,_shortened": "(§1)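 Ratio of IC50 in non-tumour MCF-10A to IC50 in the tumour line, both from the SRB growth assay described for cytotoxicity.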"}, "[5]": {"assay": "Therapeutic index, ratio of IC50 for human MCF10A cells to IC50 for human MDA-MB-231 cells expressing high level of p53", "assay_type": "cell-based", "conditions": "MCF10A cells versus MDA-MB-231 cells (high level of p53), read-out: Ratio IC50", "procedure,_shortened": "as §1"}, "[6]": {"assay": "Cell cycle arrest in human MCF10A cells assessed as accumulation at G0/G1 phase after 48 hrs using propidium iodide staining by flow cytometry (reference value: 65.70 +/- 1.14 %)", "assay_type": "ADME, cell-based", "conditions": "mcf-10a"}, "[7]": {"assay": "Cell cycle arrest in human MCF10A cells assessed as accumulation at G2/M phase after 48 hrs using propidium iodide staining by flow cytometry (reference value: 12.55 +/- 0.68 %)", "assay_type": "ADME, cell-based", "conditions": "mcf-10a"}, "[8]": {"assay": "Cell cycle arrest in human MCF10A cells assessed as accumulation at S phase after 48 hrs using propidium iodide staining by flow cytometry (reference value: 21.78 +/- 0.46 %)", "assay_type": "ADME, cell-based", "conditions": "mcf-10a"}, "MCF7 [9]": {"test_system": "MCF7", "assay": "Cell cycle arrest in human MCF7 cells assessed as accumulation at G0/G1 phase after 48 hrs using propidium iodide staining by flow cytometry (reference value: 89.88 +/- 1.73 %)", "assay_type": "functional"}, "MCF7 [10]": {"test_system": "MCF7", "assay": "Cell cycle arrest in human MCF7 cells assessed as accumulation at G2/M phase after 48 hrs using propidium iodide staining by flow cytometry (reference value: 1.57 +/- 2.12 %)", "assay_type": "functional"}, "MCF7 [11]": {"test_system": "MCF7", "assay": "Cell cycle arrest in human MCF7 cells assessed as accumulation at S phase after 48 hrs using propidium iodide staining by flow cytometry (reference value: 8.55 +/- 0.40 %)", "assay_type": "functional"}, "MDA-MB-231 [12]": {"test_system": "MDA-MB-231", "assay": "Cell cycle arrest in human MDA-MB-231 cells assessed as accumulation at G0/G1 phase after 48 hrs using propidium iodide staining by flow cytometry (reference value: 42.06 +/- 0.01 %)", "assay_type": "functional"}, "MDA-MB-231 [13]": {"test_system": "MDA-MB-231", "assay": "Cell cycle arrest in human MDA-MB-231 cells assessed as accumulation at G2/M phase after 48 hrs using propidium iodide staining by flow cytometry (reference value: 31.59 +/- 0.03 %)", "assay_type": "functional"}, "MDA-MB-231 [14]": {"test_system": "MDA-MB-231", "assay": "Cell cycle arrest in human MDA-MB-231 cells assessed as accumulation at S phase after 48 hrs using propidium iodide staining by flow cytometry (reference value: 26.35 +/- 0.03 %)", "assay_type": "functional"}, "MCF7 [15]": {"test_system": "MCF7", "assay": "Induction of apoptosis in human MCF7 cells assessed as cell viability at IC50 concentration after 24 hrs using V-FITC and propidium iodide staining by flow cytometry (reference value: 90.42 +/- 0.63 %)", "assay_type": "functional"}, "MCF7 [16]": {"test_system": "MCF7", "assay": "Induction of apoptosis in human MCF7 cells assessed as necrotic cells at IC50 concentration after 24 hrs using V-FITC and propidium iodide staining by flow cytometry (reference value: 9.55 +/- 0.21 %)", "assay_type": "functional"}, "MCF7 [17]": {"test_system": "MCF7", "assay": "Induction of apoptosis in human MCF7 cells assessed as early apoptotic cells at IC50 concentration after 24 hrs using V-FITC and propidium iodide staining by flow cytometry relative to control", "assay_type": "functional"}, "MCF7 [18]": {"test_system": "MCF7", "assay": "Induction of apoptosis in human MCF7 cells assessed as late apoptotic cells at IC50 concentration after 24 hrs using V-FITC and propidium iodide staining by flow cytometry (reference value: 0.03 +/- 0.01 %)", "assay_type": "functional"}, "MCF7 [19]": {"test_system": "MCF7", "assay": "Induction of apoptosis in human MCF7 cells assessed as necrotic cells at IC50 concentration after 48 hrs using V-FITC and propidium iodide staining by flow cytometry (reference value: 12.61 +/- 7.50 %)", "assay_type": "functional"}, "MCF7 [20]": {"test_system": "MCF7", "assay": "Induction of apoptosis in human MCF7 cells assessed as early apoptotic cells at IC50 concentration after 48 hrs using V-FITC and propidium iodide staining by flow cytometry relative to control", "assay_type": "functional"}, "MCF7 [21]": {"test_system": "MCF7", "assay": "Induction of apoptosis in human MCF7 cells assessed as late apoptotic cells at IC50 concentration after 24 hrs using V-FITC and propidium iodide staining by flow cytometry (reference value: 1.11 +/- 0.24 %)", "assay_type": "functional"}, "Mus musculus [22]": {"test_system": "Mus musculus", "assay": "Acute toxicity in BALB/c mouse assessed as mortality up to 200 mg/kg, ip after 2 weeks", "assay_type": "organism-based", "parameters": "dose 200 mg/kg, route intraperitoneal", "conditions": "in vivo, 336 h", "procedure,_shortened": "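Six-week-old female BALB/c mice (about 20 g) were given a single i.p. bolus at 50, 75, 100, 150 and 200 mg/kg (n = 25), dissolved in 0.25 mL of 0.9% NaCl/DMSO. Vehicle controls received saline or DMSO alone. Mice were weighed and scored twice weekly for 2 weeks for systemic toxicity (listlessness, weight loss) and local toxicity (alopecia, skin reaction, leg motility).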"}, "Mus musculus [23]": {"test_system": "Mus musculus", "assay": "Acute toxicity in BALB/c mouse assessed as mortality up to 50 mg/kg, po after 2 weeks", "assay_type": "organism-based", "parameters": "dose 50 mg/kg, route oral", "conditions": "in vivo, 336 h", "procedure,_shortened": "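Female BALB/c mice, six weeks old (about 20 g), were dosed once by gavage at 0.05, 0.5, 5 and 50 mg/kg (n = 25) in 0.25 mL of 0.9% NaCl/DMSO. Controls received saline or DMSO alone. Body weight and signs of systemic toxicity (listlessness, weight loss) and local toxicity (alopecia, skin reaction, leg motility) were checked twice weekly over 2 weeks.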"}, "MCF7 [24]": {"test_system": "MCF7", "assay": "Induction of apoptosis in human MCF7 cells assessed as viable cells at IC50 concentration after 48 hrs using V-FITC and propidium iodide staining by flow cytometry (reference value: 86.26 +/- 7.25 %)"}},
  "data": [
    {"compound": "O=[N+]([O-])c1ccc(S(=O)(=O)N2CC(n3cnc4c(Cl)nc(Cl)nc43)OCc3ccccc32)cc1", "note": "(racemic)", "values": [
      {"measurement": "IC50", "setting": "MCF7 [1]", "value": 355, "unit": "nM"},
      {"measurement": "IC50", "setting": "MDA-MB-231 [2]", "value": 166, "unit": "nM"},
      {"measurement": "IC50", "setting": "[3]", "value": 1820, "unit": "nM"},
      {"measurement": "selectivity ratio", "setting": "[4]", "value": 5.14},
      {"measurement": "selectivity ratio", "setting": "[5]", "value": 11},
      {"measurement": "Activity", "setting": "[6]", "value": 65.94, "unit": "%"},
      {"measurement": "Activity", "setting": "[7]", "value": 11.92, "unit": "%"},
      {"measurement": "Activity", "setting": "[8]", "value": 22.14, "unit": "%"},
      {"measurement": "Activity", "setting": "MCF7 [9]", "value": 87.2, "unit": "%"},
      {"measurement": "Activity", "setting": "MCF7 [10]", "value": 1.57, "unit": "%"},
      {"measurement": "Activity", "setting": "MCF7 [11]", "value": 8.55, "unit": "%"},
      {"measurement": "Activity", "setting": "MDA-MB-231 [12]", "value": 45.4, "unit": "%"},
      {"measurement": "Activity", "setting": "MDA-MB-231 [13]", "value": 25.4, "unit": "%"},
      {"measurement": "Activity", "setting": "MDA-MB-231 [14]", "value": 29.36, "unit": "%"},
      {"measurement": "Activity", "setting": "MCF7 [15]", "value": 94.16, "unit": "%"},
      {"measurement": "Activity", "setting": "MCF7 [16]", "value": 4.93, "unit": "%"},
      {"measurement": "Activity", "setting": "MCF7 [17]", "value": 0.66, "unit": "%"},
      {"measurement": "Activity", "setting": "MCF7 [18]", "value": 0.23, "unit": "%"},
      {"measurement": "Activity", "setting": "MCF7 [19]", "value": 16.13, "unit": "%"},
      {"measurement": "Activity", "setting": "MCF7 [20]", "value": 23.38, "unit": "%"},
      {"measurement": "Activity", "setting": "MCF7 [21]", "value": 13.84, "unit": "%"},
      {"measurement": "Activity", "setting": "Mus musculus [22]", "value": "Non-toxic"},
      {"measurement": "Activity", "setting": "Mus musculus [23]", "value": "Non-toxic"},
      {"measurement": "viability", "setting": "MCF7 [24]", "value": 46.65, "unit": "%"}
    ]}
  ]
}
